Test results: the RNAGym collection of RNA variant scans (doi:10.1126/science.aae0568)
Variants at the floor of the assay were thinned out.

B1: tRNA (parent)
chain: GUUCCGUUGGCGUAAUGGUAACGCGUCUCCCUCCUAAGGAGAAGACUGCGGGUUCGAGUCCCGUACGGAACG

Variants of: B1
Assay: yeast fitness relative to wild type (ratio to wild type); higher = fitter; tRNA-Arg(CCU), competitive growth, 37 C, YPD
In short: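 A pool of Saccharomyces cerevisiae strains, each with a tRNA-Arg(CCU) gene variant at the native genomic locus, was competed in YPD at 37°C for 24 hours across six parallel replicates. The variants had been chemically synthesised at a 3% per-site mutation rate over 69 sites, and gene amplicons before and after competition were read by 100-nucleotide paired-end sequencing. Darwinian fitness relative to wild type rested on changes in genotype frequencies. Genotypes required ≥ 100 starting reads, and estimates < 0.5 were set to 0.5.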

Variant	yeast fitness
U3G U8C C24A C30U	≤ 0.5
C4A A14G A20U C49A	0.87
C4A C5U U19A A42G	≤ 0.5
U3G C31A G41A	≤ 0.5
C4A C30G A45C C61G	≤ 0.5
C4A C46A G67A	0.73
U3G C66G	0.712
U3G C66A	0.591
U3G C11U U47A G48C	0.675
U3G C24U G58A U59A A65U	0.514
U3G G18A	0.694
U3G G17C C31A U35C A45U	≤ 0.5
C4A C24G G44C C62G	≤ 0.5
C4A C31U A42C C66A	0.523
C4A C24A G52C A57C U59A	0.57
U3G U8C G50C G68C	≤ 0.5
C4A A20C C34A G39C A43U	0.512
C4A C5U A57U U59C	≤ 0.5
U3G C62U A70U	0.551
C4A C33A A40U	0.522
U3G C11U C46U C61G	≤ 0.5

Variant	yeast fitness
C4A A20U C29G C49G G63C	≤ 0.5
U3G U7A G9A A69U	≤ 0.5
C4A A20G U28G G68C A70C	≤ 0.5
C4A C24G G44C G68U	0.562
U3G C46U U59A	0.562
C4A C31G	0.758
C4A A42U	0.716
U3G U8C A15G C24G G50A C55U	≤ 0.5
C4A A15G G17A C30G G48A U53C C62U	≤ 0.5
C4A A20G G48A A69C	≤ 0.5
U3G G50C	0.699
U3G G6A A14G G38C G41C A57C	0.62
C4A C33G A45G	≤ 0.5
C4A C11A U47G	≤ 0.5
U3G U8C G68C	≤ 0.5
U3G C11U U19C A20U A42C A65C	≤ 0.5
C4A C34G G38C A70G	≤ 0.5
C4A C27A G38A	0.513
C4A A15G C33G C60A	≤ 0.5
C4A C30A A37C	≤ 0.5
U3G C30G C49U	≤ 0.5

Variant	yeast fitness
C4A C29G C34G C49U	0.557
C4A C11U C29G U32A G52A	0.596
C4A C49A	0.684
U3G C46U	0.903
U3G C46A	0.802
C4A A36C C49U A57G	≤ 0.5
C4A C24G U28A U35C C49U	0.542
U3G C5U G51A	≤ 0.5
C4A C61G	0.71
C4A C61U	0.911
C4A C27U C60G	≤ 0.5
U3G U16C C29G	≤ 0.5
C4A C5A A20U C31U C49U	≤ 0.5
C4A A14G G63A	≤ 0.5
U3G C5U C30U A40U C49U	≤ 0.5
U3G G9C	0.573
U3G C11U G17A U19C A20U A42C A65C A69U	≤ 0.5
C4A C24A A42G	0.603
U3G C27G G50C	≤ 0.5
U3G G10C U26C	≤ 0.5
U3G C24U C27G C30A A65U A69U	≤ 0.5

Variant	yeast fitness
U3G C27A	0.633
C4A C5A C22A U28G C33G A57G C62A	≤ 0.5
C4A C30A A40G	0.74
C4A C11G G51C	≤ 0.5
U3G G18A U28A	0.613
C4A C61U A69C	0.578
C4A A14U C27U U28A	0.859
U3G U13A U16A	0.65
C4A C46G C62U	0.609
C4A A45C	0.754
C4A C31U C46A	0.726
C4A C22U C30A	0.504
U3G G17A C27G C33U A45G	≤ 0.5
U3G G12C U19C C60U	≤ 0.5
C4A C5A A42U A57C C61U A65U	≤ 0.5
C4A A14C G41A G48C C55A A65C	0.556
C4A C5U C24G	≤ 0.5
C4A C30U A40G	0.542
C4A C22G C27U	0.522
C4A C24U C29U	≤ 0.5
